Assay results published in ChEMBL document CHEMBL1154084, “Preparation and antitubercular activities in vitro and in vivo of novel Schiff bases of isoniazid” (Eur J Med Chem, 2009).
Values after ≈ are worked out from the molar mass of the structure shown.

Assays:
[1] = tested on: Mycobacterium tuberculosis; test: Antitubercular activity against Mycobacterium tuberculosis H37Rv by broth dilution method; format: functional
[2] = Selectivity index, ratio IC50 for african green monkey Vero cells to MIC for Mycobacterium tuberculosis H37Rv; format: functional
How it was run: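 Vero cells exposed 72 h, at up to ten times the MIC, with viability read by a cell proliferation assay. SI is IC50 divided by the MIC against H37Rv; the screening criterion is SI >10.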

[3] = tested on: Mycobacterium tuberculosis; test: Antitubercular activity against Mycobacterium tuberculosis infected in C57BL/6 mouse assessed reduction in colony forming units per lung at 25 mg/kg administered for 2 days after 24 hrs post-infection measured after 3 days by short course therapy (Rvb=6.51 +/- 0.13 logCFU/lung); format: functional
[4] = tested on: Mycobacterium tuberculosis; test: Bacteriostatic activity in Mycobacterium tuberculosis Erdman infected in mouse macrophages assessed as reduction of colony forming units after 7 days; format: functional; settings: 168 h
How it was run: (§1)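 CFU read at 7 days against drug-free controls. EC90 is the lowest concentration giving 90% CFU reduction (bacteriostatic); EC99 is the lowest giving 99% (bactericidal).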

[5] = tested on: Mycobacterium tuberculosis; test: Bactericidal activity in Mycobacterium tuberculosis Erdman infected in mouse macrophages assessed as reduction of colony forming units after 7 days; format: functional; settings: 168 h; how it was run: as §1
[6] = Ratio of EC90 for Mycobacterium tuberculosis Erdman to MIC for Mycobacterium tuberculosis H37Rv; format: functional
[7] = tested on: Mycobacterium tuberculosis; test: Antitubercular activity against Mycobacterium tuberculosis infected in CD1 mouse assessed colony forming units per lung at 25 mg/kg administered 5 days a week for 4 weeks after 1 week post-infection by long course therapy (Rvb=8.80 +/- 0.18 logCFU/lung); format: functional
[8] = tested on: Mycobacterium tuberculosis; test: Antitubercular activity against Mycobacterium tuberculosis Erdman by broth dilution method; format: functional
How it was run: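 Modified 7H10 broth (no agar or malachite green; pH 6.6) with 10% OADC and 0.05% Tween 80; broth dilution MIC90. Inoculum grown 5 days at 37°C on rotary shaker, diluted to 100 Klett units/mL (about 5 × 10^7 cfu/mL), checked by triplicate 7H10 agar counts after 4 weeks at 37°C. Compounds dissolved in DMSO, diluted in distilled water; isoniazid and PAS as reference standards.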

[9] = tested on: Mycobacterium tuberculosis; test: Antitubercular activity against Mycobacterium tuberculosis infected in C57BL/6 mouse assessed reduction in colony forming units per lung at 25 mg/kg administered for 2 days after 24 hrs post-infection measured after 3 days by short course therapy (Rvb=6.37 +/- 0.24 logCFU/lung); format: functional
Mus musculus = species: Mus musculus; test: Toxicity in C57BL/6 mouse assessed as overt toxicity; format: organism-based; settings: in vivo
How it was run: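 C57BL/6 mice infected intranasally with approximately one million viable M. tuberculosis organisms. Dosing by gavage at 25 mg/kg body weight (compound in DMSO diluted in distilled water), starting one day post-infection and given for two days. Animals observed for ill effects or overt toxicity until sacrifice by CO2 inhalation three days post-infection. Groups of six mice.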

For `CCC/C(CC(=O)OCC)=N/NC(=O)c1ccncc1` [ETHYL BUTYRYL ACETATE ISONICOTINOYLHYDRAZONE], the MIC90 [1] was 0.39 mg/L and the Ratio [2] was >2631.
For `CC(C)C/C=C(\C=N\NC(=O)c1ccncc1)C(C)C`, the Ratio [2] was >10 and the log10cfu [3] was 5.49.
For `CCOC(=O)/C(CCc1ccccc1)=N\NC(=O)c1ccncc1`, the MIC90 [1] was 0.1 mg/L (≈ 0.307 µM) and the Ratio [2] was >1250.
`O=C(N/N=C/c1cccc([N+](=O)[O-])c1)c1ccncc1` showed a Ratio [2] of 8.
With `CCOC(=O)C/C(Cc1ccccc1)=N/NC(=O)c1ccncc1` the MIC90 [1] was 0.1 mg/L (≈ 0.307 µM), the Ratio [2] was >1250 and the EC90 [4] was 0.01 mg/L (≈ 0.0307 µM). For the same compound, the EC99 [5] was 0.211 µg/mL and the Ratio [6] was 0.1.
With `O=C(N/N=C/c1cccc(Cl)c1Cl)c1ccncc1` the MIC90 [1] was 0.78 mg/L (≈ 2.65 µM), the Ratio [2] was >32 and the EC90 [4] was 0.071 mg/L (≈ 0.241 µM). The EC99 [5] was 0.3 µg/mL and the Ratio [6] was 0.09.
Compound `O=C(N/N=C/C=N/NC(=O)c1ccncc1)c1ccncc1` has an MIC90 [1] of 0.1 mg/L (≈ 0.338 µM).
`O=C(N/N=C/C=C(c1ccccc1)c1ccccc1)c1ccncc1` gave a Ratio [2] of 68, an EC90 [4] of 0.028 mg/L (≈ 0.0855 µM) and an EC99 [5] of 0.121 µg/mL. The Ratio [6] was 0.28.
`CCCCCCOc1ccc(/C=N/NC(=O)c2ccncc2)cc1` showed a Ratio [2] of 1.5.
For `CCCCCCCCCCCC/C=N\NC(=O)c1ccncc1`, the MIC90 [1] was 0.2 mg/L (≈ 0.63 µM) and the Ratio [2] was 374.
`O=C(N/N=C/c1ccccc1[N+](=O)[O-])c1ccncc1` gave an MIC90 [1] of 0.39 mg/L (≈ 1.44 µM).
With `O=C(N/N=C/c1ccc(Cl)cc1)c1ccncc1` the MIC90 [1] was 0.2 mg/L (≈ 0.77 µM), the Ratio [2] was >50 and the EC90 [4] was 0.04 mg/L (≈ 0.154 µM). It also gave an EC99 [5] of 0.14 µg/mL and a Ratio [6] of 0.2.
In the case of `CC1C/C(=N/NC(=O)c2ccncc2)CC(C)(C)C1` (stereo not drawn), the MIC90 [1] is reported as < 0.025 mg/L, the Ratio [2] is reported as >2000 and the EC90 [4] is reported as 0.063 mg/L (≈ 0.243 µM). It also gave an EC99 [5] of 0.15 µg/mL and a Ratio [6] of 2.52.
In the case of `CC(C)=CCCC(C)C/C=N/NC(=O)c1ccncc1` (stereo not drawn), the MIC90 [1] is reported as 0.2 mg/L (≈ 0.732 µM) and the Ratio [2] is reported as >1000.
With `COc1ccccc1/C=C/C=N/NC(=O)c1ccncc1` the MIC90 [1] was 0.1 mg/L (≈ 0.355 µM).
In the case of `COc1ccc(/C=C/C=N/NC(=O)c2ccncc2)cc1`, the Ratio [2] is reported as >50.
For `O=C(NN=C1CCCCC1)c1ccncc1`, the MIC90 [1] was 0.03 mg/L (≈ 0.138 µM), the Ratio [2] was >40000 and the EC90 [4] was 0.08 mg/L (≈ 0.368 µM). For the same compound, the EC99 [5] was 0.42 µg/mL, the Ratio [6] was 2.7 and the log10cfu [7] was 4.65.
For `O=C(N/N=C/c1ccc(Cl)c(Cl)c1)c1ccncc1`, the MIC90 [1] was 0.2 mg/L (≈ 0.68 µM), the Ratio [2] was >50 and the EC90 [4] was 0.106 mg/L (≈ 0.36 µM). The EC99 [5] was 0.596 µg/mL and the Ratio [6] was 0.53.
`Nc1ccc(C(=O)O)c(O)c1` [AMINOSALICYLIC ACID] showed an MIC [8] of 0.03 mg/L (≈ 0.196 µM).
`CCCCC/C(=N\NC(=O)c1ccncc1)c1ccccc1` gave an MIC90 [1] of 0.39 mg/L (≈ 1.32 µM), a Ratio [2] of 25 and an EC90 [4] of 0.05 mg/L (≈ 0.169 µM). It also gave an EC99 [5] of 0.25 µg/mL and a Ratio [6] of 0.13.
In the case of `CC(/C=N/NC(=O)c1ccncc1)=C\c1ccccc1`, the MIC90 [1] is reported as 0.5 mg/L (≈ 1.88 µM), the Ratio [2] is reported as >250 and the log10cfu [3] is reported as 5.22.
For `C/C=C/C=N/NC(=O)c1ccncc1`, the MIC90 [1] was < 6.25 mg/L.
For `NNC(=O)c1ccncc1` [ISONIAZID], the log10cfu [9] was 5.58, the MIC [1] was 0.03 mg/L (≈ 0.219 µM) and the Ratio [6] was 1. The MIC [8] was 0.03 mg/L (≈ 0.219 µM), the log10cfu [7] was 4.71 and the Activity (Mus musculus) was “Non-toxic”. It also gave a log10cfu [3] of 4.96.
For `CC/C=C/C=N/NC(=O)c1ccncc1`, the MIC90 [1] was 0.05 mg/L (≈ 0.246 µM), the Ratio [2] was 712 and the EC90 [4] was 0.028 mg/L (≈ 0.138 µM). The EC99 [5] was 0.529 µg/mL and the Ratio [6] was 0.56.
Work on `CC(C)=CCC/C(C)=C/C=N/NC(=O)c1ccncc1` yielded an MIC90 [1] of 0.1 mg/L (≈ 0.369 µM).
For `O=C(N/N=C/c1ccccc1)c1ccncc1` [N'-BENZYLIDENE ISONICOTINOHYDRAZIDE], the MIC90 [1] was 0.05 mg/L (≈ 0.222 µM) and the Ratio [2] was 4000.
With `CCCCCCCCCCCCC/C=N\NC(=O)c1ccncc1` the MIC90 [1] was 0.2 mg/L (≈ 0.603 µM).
With `CC(C)=NNC(=O)c1ccncc1` the MIC90 [1] was 0.1 mg/L (≈ 0.564 µM) and the Ratio [2] was >10000.
In the case of `CCCC/C=C/C=N/NC(=O)c1ccncc1`, the MIC90 [1] is reported as < 6.25 mg/L.
Compound `COc1cc(/C=N/NC(=O)c2ccncc2)cc(I)c1OC` has an MIC90 [1] of 0.2 mg/L (≈ 0.486 µM) and a Ratio [2] of 297.
With `COc1cc(/C=N/NC(=O)c2ccncc2)cc(I)c1O` the MIC90 [1] was 0.39 mg/L (≈ 0.982 µM) and the Ratio [2] was >160.
In the case of `CCOC(=O)C/C(C)=N\NC(=O)c1ccncc1` [ETHYL ACETOACETATE ISONICOTINOYLHYDRAZONE], the MIC90 [1] is reported as 0.2 mg/L (≈ 0.802 µM) and the Ratio [2] is reported as >5000.
In the case of `O=C(N/N=C/c1ccccc1Cl)c1ccncc1`, the MIC90 [1] is reported as 0.78 mg/L (≈ 3 µM) and the Ratio [2] is reported as >128.
Work on `O=C(N/N=C/c1ccc(Br)cc1)c1ccncc1` yielded an MIC90 [1] of 3.13 mg/L (≈ 10.3 µM) and a Ratio [2] of 12.
In the case of `CCC/C=C/C=N/NC(=O)c1ccncc1`, the MIC90 [1] is reported as < 6.25 mg/L.
In the case of `O=C(N/N=C/c1ccc(Cl)c([N+](=O)[O-])c1)c1ccncc1`, the MIC90 [1] is reported as 0.39 mg/L (≈ 1.28 µM), the Ratio [2] is reported as >64 and the EC90 [4] is reported as 0.078 mg/L (≈ 0.256 µM). It also gave an EC99 [5] of 0.3 µg/mL and a Ratio [6] of 0.2.
With `O=C(N/N=C/c1ccccc1OCc1ccccc1)c1ccncc1` the log10cfu [9] was 5.49, the MIC90 [8] was 0.06 mg/L (≈ 0.181 µM) and the Activity (Mus musculus) was “Non-toxic”.
In the case of `O=C(N/N=C/c1c(Cl)cccc1Cl)c1ccncc1`, the MIC90 [1] is reported as < 6.25 mg/L.
In the case of `CCCC/C=C(\C=N\NC(=O)c1ccncc1)CCC`, the Ratio [2] is reported as 1.6.
With `O=C(N/N=C/c1c(F)cccc1F)c1ccncc1` the MIC90 [1] was 0.1 mg/L (≈ 0.383 µM), the Ratio [2] was >1250 and the EC90 [4] was 0.037 mg/L (≈ 0.142 µM). The EC99 [5] was 0.15 µg/mL and the Ratio [6] was 0.37.
Compound `O=C(N/N=C/c1ccc(F)c(F)c1)c1ccncc1` has an MIC90 [1] of 1.56 mg/L (≈ 5.97 µM).
In the case of `CCCCOc1ccc(/C=N/NC(=O)c2ccncc2)cc1`, the MIC90 [1] is reported as 0.1 mg/L (≈ 0.336 µM) and the Ratio [2] is reported as >2000.
For `O=C(N/N=C/c1ccc(I)cc1)c1ccncc1`, the MIC90 [1] was 0.2 mg/L (≈ 0.57 µM) and the Ratio [2] was >50.
For `O=C(N/N=C/c1ccc(/C=N/NC(=O)c2ccncc2)cc1)c1ccncc1`, the MIC90 [1] was 0.05 mg/L (≈ 0.134 µM) and the Ratio [2] was >126.
